Assay outcomes from PubChem BioAssay.
The entries come from a sample that favours hits as a whole.
UPR CHOP act: apoptotic UPR (CHOP) activation; activation, % at 10 µM; CHO-CHOP luciferase reporter, luminescence; percent of tunicamycin response over DMSO baseline; AID 449763; 330,000 tested, 0.34% active;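 active = at 10 µM dose, activation of 40% or more, normalized to positive control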;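 note: 100% = tunicamycin at 10 µg/mL and 0% = DMSO alone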
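Evaluation: % reporter activation, DMSO baseline versus tunicamycin full activation; System: CHO-CHOP luciferase reporter cell line; Input: 500 cells/well; Incubation: 6 h compound treatment, 37 °C; Measured by: Steady-Glo luciferase luminescence; Dosing: one dose, 10 µM in 0.5% DMSO; Buffer or medium: F12 medium, 10% FBS; Benchmarks: positive tunicamycin 10 µg/mL, negative DMSO alone.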
FXN GAA850 act: activators of GAA850 frataxin (FXN) promoter | AID 540364 | 360,000 tested, 0.56% active | HEK293 lucGAA850 FXN promoter luciferase reporter, 24 h; percent of 10 µM SAHA response | activation, % at 6 µM;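 active = activation above the average of all compounds screened plus 3 SD, cutoff fixed separately per campaign, cut at about 7.5% in these data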;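 note: 0% = DMSO wells and 100% = 10 µM SAHA wells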
CHOP inh: CHOP inhibition in unfolded protein response. CHO-K1 CHOP-promoter luciferase, tunicamycin-induced, 15-18 h. inhibition, % at 10 µM. 220,000 tested, 3.8% active;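 active = compounds that reduced the stress-induced luciferase reporter signal by more than about 70% of percent inhibition, limit read from the data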;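 note: 0% = tunicamycin plus vehicle and 100% = wells without tunicamycin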
UPR XBP1 act: adaptive UPR (XBP1) activation | activation, % at 20 µM | CHO-XBP1 luciferase reporter, IRE1-XBP1 UPR activation, luminescence; percent of tunicamycin response, DMSO as zero | 330,000 tested, 0.33% active;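 active = versus positive control, 20 µM dose yields 30% or more activation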;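 note: 100% = tunicamycin at 10 µg/mL and 0% = DMSO only wells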
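Material: CHO-XBP1 cells stably carrying IRE1-XBP1-driven luciferase reporter / Amount: 1000 cells per well / Compound: 20 µM, 1% DMSO / Times: 6 h treatment, 37 °C / Detection: luciferase luminescence / Measure: % activation of reporter signal versus tunicamycin and DMSO controls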
CHOP inh conf: confirmation of CHOP induction inhibitors. AID 504437. CHO-CHOP promoter luciferase reporter, tunicamycin-induced, luminescence. 2,100 tested, 45% active. shares compounds with CHOP inh. inhibition, % at 10 µM;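 active = mean of three repeat readings of reporter signal inhibition above a set limit, cut at about 70% in these data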;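 note: 0% = tunicamycin plus vehicle and 100% = wells lacking tunicamycin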
UPR CHOP confirm: confirmation of apoptotic unfolded protein response (CHOP) activators | activation, % at 10 µM | CHO-CHOP cells, CHOP-luciferase reporter luminescence; percent of tunicamycin response, DMSO as zero | 1,000 tested, 64% active | shares compounds with UPR CHOP act; in the data active = activation above about 33%;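 note: 0% = DMSO wells and 100% = tunicamycin 10 µg/mL wells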
Active calls of the source: *; nt = no result shown.

SMILES | UPR CHOP act | FXN GAA850 act | CHOP inh | UPR XBP1 act | CHOP inh conf | UPR CHOP confirm
CS(=O)(=O)c1nc(-c2ccc(Br)cc2)cc(-c2ccccc2)c1C#N | 278.8* | -1.7 | 108.4* | 10.6 | -30.3 | 130.4*
Cc1nc2ccc(C(=O)N(C)Cc3ccccc3)cn2c1N(C)C(=O)CCc1ccccc1 | nt | 2.5 | nt | nt | nt | nt
CC(C)(C)C1=CC(=O)C(=O)C(C(C)(C)C)=C1 | 144.3* | 10.7* | 103.9* | 0.2 | -178.4 | 326.4*
Cn1c(/N=C(\N)c2ccccc2)nc2ccccc21 | nt | 3.1 | nt | nt | nt | nt
COc1cc(-c2coc3c(C(=O)NCc4cccc(Cl)c4)cccc23)ccc1O | nt | 1.3 | nt | nt | nt | nt
COc1ccc(-c2cc(C(F)(F)F)nc(S(C)(=O)=O)n2)cc1 | 43.1* | 4.9 | 106.1* | 2.3 | -138.7 | 8.8
Cc1cc(C(=O)CCl)c(C)n1-c1cccc(S(=O)(=O)N2CCOCC2)c1 | 206.9* | nt | 103.1* | -5.0 | 76.1* | 63.5*
CCN1CCC(O)(/C=C/c2ccc(C(C)C)cc2)C(C(=O)/C=C/c2ccc(C(C)C)cc2)C1 (configuration not stated) | nt | 1.7 | nt | nt | nt | nt
CC[C@@H](C)[C@H](NC(=O)OC(C)(C)C)c1nnc(S(=O)(=O)Cc2cc(C)ccc2C)o1 | 225.4* | -3.0 | 114.9* | -15.7 | 123.3* | 100.3*
Cc1ccc(-c2nn(-c3ccccc3)cc2C=C2C(=O)CC(C)(C)CC2=O)cc1 | 47.6* | 3.1 | 98.4* | 12.6 | -9.4 | 206.1*
OC[C@@H]1CN(Cc2ccco2)C[C@H](n2cnc3c(N4CCOCC4)ncnc32)O1 | nt | 2.1 | nt | nt | nt | nt
O=[N+]([O-])c1cc(-c2ncccn2)c([N+](=O)[O-])s1 | 72.7* | 2.9 | 108.8* | -5.0 | -111.7 | 163.8*
COC(=O)c1ccc2c(c1)C(C)(C)C(/C=C/c1ccc(OC)c(OC)c1OC)=[N+]2C | 63.8* | 3.8 | nt | -13.8 | 140.6* | -10.8
CCOC(=O)C1CCCN(C(=O)c2cccnc2Oc2ccccc2)CC1 (configuration not stated) | nt | 1.1 | nt | nt | nt | nt
CC1(Cc2ccc(Cl)s2)C(=O)Nc2c(Cl)ccc(Cl)c21 (configuration not stated) | nt | 0.7 | nt | nt | nt | nt
COc1ccc(OC)c(NC(=O)Nc2nnc([C@H]3C[C@H](O)[C@@H](CO)O3)s2)c1 | nt | 1.1 | nt | nt | nt | nt
CCOC(=O)CCS(=O)(=O)c1nc(-c2ccccc2)cc(C(F)(F)F)n1 | 72.8* | 4.3 | nt | -10.8 | 136.4* | -8.8
Clc1ccccc1OCc1nnc(-c2ccccc2Br)o1 | 5.1 | 3.2 | 50.6 | 2.3 | nt | nt
CC(C)(C)c1cnnn1-c1ccc(C(=O)CCl)cc1 | 55.6* | -1.4 | 110.9* | -4.7 | -66.6 | -10.9
CC(C)c1ccc2[nH]c(O)c(N=NC(=O)c3cccc(S(=O)(=O)N4CCCCC4)c3)c2c1 | 2.2 | 3.4 | 66.4 | 2.5 | nt | nt
COc1ccc(S(=O)(=O)Nc2ccc(F)c(F)c2)cc1Cl | -1.6 | 1.0 | -21.5 | -1.7 | nt | nt
CN(C)c1ncc(C2=C(Cl)C(=O)C(N3CCCC3)=C(Cl)C2=O)s1 | 83.2* | -0.8 | 108.1* | 0.8 | 63.7 | -7.5
c1cn2c(-c3ccc(N4CCOCC4)cc3)cncc2n1 | nt | 0.6 | nt | nt | nt | nt
O=C(Nc1ccc(F)cc1)c1nc[nH]c1C(=O)Nc1ccc([N+](=O)[O-])cc1 | 8.4 | 0.5 | -39.1 | 14.2 | nt | nt
Cn1nc([N+](=O)[O-])c(C(C#N)c2ccccn2)c(Cl)c1=O (configuration not stated) | 73.2* | 0.8 | 102.8* | -4.2 | 49.3 | 49.0*
Nc1nnnn1/N=C/C(Br)=C/c1ccccc1 | 109.2* | -12.7 | nt | -3.4 | 90.0* | 64.4*
CC(=O)SC(C[N+](=O)[O-])c1cn(C(C)=O)c2ccccc12 (configuration not stated) | 159.3* | 2.3 | 106.0* | -0.1 | -59.7 | -10.1
Clc1nc2c(-c3ccccc3)nnn2c2ccccc12 | 60.1* | 5.7 | 100.8* | 0.0 | -79.6 | 31.8
Cc1noc(C)c1S(=O)(=O)NC(=O)C1(C)CCN1C(=O)Cc1ccc(-c2ccccc2)cc1 (configuration not stated) | nt | 0.1 | nt | nt | nt | nt
